Measurements of several laboratories.
Compare with care: the assays were run in different laboratories.
Target: Cyclin-dependent kinase-like 3 (CDKL3, Homo sapiens, UniProt Q8IVW4)

Compound | observed | method | concentration | remaining binding
CO[C@@H](C)c1c(Nc2ccc([C@H](N(C)C(=O)C3CCS(=O)(=O)CC3)C(F)(F)F)cc2)cnc2cc(Cl)nn12 | cell-free assay | competition with immobilised ligand | 1 µM | 73%
Cc1cnn2ncc(-c3ccnc(N(C)C)n3)c2c1 | binding | – | 1 µM | 86%
C=CC(=O)N1CCC(C(=O)NCC(=O)N2CCN(c3nc(-c4cnc(N)nc4C(F)F)nc(N4CCOCC4)n3)CC2)CC1 | binding | competition with immobilised ligand | 1 µM | 100%
CNC(=O)[C@@H]1CC[C@@H](n2c(-c3ccc4cnccc4c3)nc3ccc(C(=O)NCc4cccc(C(N)=O)c4)cc32)C1 | binding | competition with immobilised ligand | 1 µM | 96%
CS(=O)(=O)NCC[C@H](NC(=O)c1cncc2c1cnn2-c1ccc(F)cc1)c1ccnc(S(C)(=O)=O)c1 | binding | competition with immobilised ligand | 1 µM | 99%
COc1ncc2cc3ccccc3nc2c1C#N | binding | competition with immobilised ligand | 5 µM | 85%
CN(CCCC(F)(F)F)c1nccc(-c2cnn3ncccc23)n1 | binding | – | 1 µM | 100%
CCCCN(CCCC)C(=O)CN1C[C@H](c2cc(OC)c3c(c2)OCO3)[C@@H](C(=O)O)[C@@H]1CC(C)(C)CCC | cell-free assay | competition with immobilised ligand | 1 µM | 100%
COc1ccnn2ncc(-c3ccnc(N(C)C)n3)c12 | binding | – | 1 µM | 94%
O=C(c1ccc(Nc2ncc(Cl)c(-c3ccc(Cl)s3)n2)cc1)N1CCC(N2CCCC2)CC1 | binding | competition with immobilised ligand | 1 µM | 39%
C[C@@H](c1ccc(-n2cnc3c(N)ncnc32)cc1)N1CCc2nn(C)c(Cc3ccccc3)c2C1=O | binding | competition with immobilised ligand | 0.1 µM | 95%
O=C(NCC1CCOCC1)c1n[nH]cc1NC(=O)c1c(F)cccc1F | binding | competition with immobilised ligand | 1 µM | 100%
CNCc1ccccc1-c1csc([C@@H](C)Nc2nc(C)nc3cc(OC)c(OC)cc23)c1 | cell-free assay | competition with immobilised ligand | 1 µM | 99%
Nc1ncc2c(n1)-c1c([nH]c3ccc(C#CC4CC4)cc13)CCCC2 | binding | competition with immobilised ligand | 1 µM | 83%
CN(C)CC#Cc1ccc(OCCCc2sc(N3CCc4cccc(C(=O)Nc5nc6ccccc6s5)c4C3)nc2C(=O)O)c(F)c1 | cell-free assay | competition with immobilised ligand | 1 µM | 100%
Cc1cnc(Nc2ccc(C(=O)N3CCC(N4CCCC4)CC3)cc2)nc1-c1cc2ccccc2s1 | binding | competition with immobilised ligand | 1 µM | 89%
N[C@H]1CCN(c2nccc(-c3cnn4ncccc34)n2)C1 | binding | – | 1 µM | 100%
O=C(NCCCN1CCOCC1)c1ccc(Nc2ncc(Cl)c(-c3ccc(Cl)s3)n2)cc1 | binding | competition with immobilised ligand | 1 µM | 86%
CC(C)CC(=O)N1CCc2nc(-c3ccc(Br)cc3)nc(N(C)Cc3ccccc3)c2C1 | cell-free assay | competition with immobilised ligand | 0.1 µM | 89%
C[C@H]1CCN(c2nccc(-c3cnn4ncccc34)n2)C1 | binding | – | 1 µM | 85%
